Source: ChEMBL document CHEMBL1152469, “Telithromycin resistance in Streptococcus pneumoniae is conferred by a deletion in the leader sequence of erm(B) that increases rRNA methylation” (2008)
Values after ≈ are worked out from the molar mass of the structure shown.

Experiments:
Assay type in all cases: functional
Streptococcus pneumoniae [1] = experiment: Antimicrobial activity against telithromycin-resistant Streptococcus pneumoniae isolate P1501016 by agar dilution method
In short: (§1)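 Agar dilution MICs per CLSI agar plate preparation, plates containing 5% horse blood, incubated in ambient air 20-24 h; MICs interpreted with CLSI broth microdilution breakpoints (telithromycin ≤1 µg/ml S, 2 I, ≥4 R). Reference strain S. pneumoniae ATCC49619. Induction testing run without and with erythromycin (0.25 µg/ml).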

Streptococcus pneumoniae [2] = experiment: Antimicrobial activity against wild-type Streptococcus pneumoniae PC13 by agar dilution method
In short: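 Agar dilution MICs on plates prepared per CLSI guidance and containing 5% horse blood. Plates incubated in ambient air for 20-24 h. Interpretation used CLSI broth microdilution breakpoints, with S. pneumoniae ATCC49619 as reference strain.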

Streptococcus pneumoniae [3] = experiment: Increase in erm(B) mRNA expression in Streptococcus pneumoniae […] transformant harboring 136-bp deletion in erm(B) gene at 0.25 ug/ml by qRT-PCR relative to baseline
In short: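 Strains grown in TSB at 37°C, 5% CO2 to OD600 0.2, untreated or with erythromycin (0.25 µg/ml), three cultures per condition. Cells stabilised in RNAProtect before RNA extraction. erm(B) mRNA quantified relative to the untreated culture. Means compared by paired t test at the 95% level.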

Streptococcus pneumoniae [4] = experiment: Increase in erm(B) mRNA expression in wild type Streptococcus pneumoniae PC13 at 0.25 ug/ml by qRT-PCR relative to baseline
In short: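 Cultures grown in triplicate in Tryptone Soya Broth at 37°C, 5% CO2 to OD600 0.2, without antibiotic or with erythromycin 0.25 µg/ml. Cells stabilised in RNAProtect, then RNA extracted for relative quantification of erm(B) mRNA against untreated cells.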

Streptococcus pneumoniae [5] = experiment: Increase in dimethylation at position A2058 of 23S rRNA of Streptococcus pneumoniae PC13 transformant harboring 136-bp deletion in erm(B) gene at 0.25 ug/ml by phosphorimager scanning relative to baseline
In short: (§2)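 Cells grown in TSB at 37°C, 5% CO2 to OD600 0.2, untreated or with telithromycin (0.008 µg/ml) or erythromycin (0.25 µg/ml), three cultures per condition. Total RNA extracted. Primer extension across G2061-U2079 of 23S rRNA on 1.5 pmol rRNA with reverse transcriptase, ddGTP mix in test samples, done in triplicate. Products run on denaturing polyacrylamide gels, quantified by phosphorimager as % A2058 dimethylation.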

Streptococcus pneumoniae [6] = experiment: Increase in dimethylation at position A2058 of 23S rRNA of Streptococcus pneumoniae isolate P1501016 at 0.25 ug/ml by phosphorimager scanning relative to baseline
In short: (§3)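 Cells grown in Tryptone Soya Broth at 37°C, 5% CO2 to OD600 0.2, either untreated, with telithromycin 0.008 µg/ml, or with erythromycin 0.25 µg/ml. Total RNA extracted. A primer complementary to 23S rRNA G2061-U2079 was extended by reverse transcriptase on 1.5 pmol rRNA with dTTP, dCTP and ddGTP. Triplicate reactions run on denaturing gels beside a sequencing ladder and quantified by phosphorimager.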

Streptococcus pneumoniae [7] = experiment: Increase in lag phase of growth for wild type Streptococcus pneumoniae PC13 assessed as doubling time at 1 ug/ml
In short: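 Glycerol stocks diluted 1:100 into Tryptone Soya Broth with or without erythromycin 1 µg/ml and incubated at 37°C, 5% CO2. OD600 read every 30 min, and doubling time calculated over exponential growth.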

Streptococcus pneumoniae [8] = experiment: Increase in lag phase of growth for Streptococcus pneumoniae PC13 transformant harboring 136-bp deletion in erm(B) gene assessed as doubling time at 1 ug/ml
In short: (§4)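 Inoculated from glycerol stocks 1:100 into TSB with or without erythromycin (1 µg/ml), 37°C in 5% CO2. OD600 read every 30 min; doubling time calculated over exponential growth.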

Streptococcus pneumoniae [9] = experiment: Increase in lag phase of growth for telithromycin-resistant Streptococcus pneumoniae isolate P1501016 assessed as doubling time at 1 ug/ml; in short: as §4
Streptococcus pneumoniae [10] = experiment: Antimicrobial activity against Streptococcus pneumoniae PC13 transformant harboring 136-bp deletion in erm(B) gene by agar dilution method; in short: as §1
Streptococcus pneumoniae [11] = experiment: Increase in erm(B) mRNA expression in Streptococcus pneumoniae PC13 transformant harboring 136-bp deletion in erm(B) gene at 0.008 ug/ml by qRT-PCR relative to baseline
In short: (§5)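 Cells grown in Tryptone Soya Broth at 37°C, 5% CO2 to OD600 0.2, in triplicate cultures per strain, without antibiotic or with telithromycin 0.008 µg/ml (erythromycin 0.25 µg/ml as a further condition). Cultures were then stabilised in RNAProtect Bacteria Reagent and pelleted. Total RNA was extracted and erm(B) mRNA quantified relative to untreated cultures.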

Streptococcus pneumoniae [12] = experiment: Increase in erm(B) mRNA expression in wild-type Streptococcus pneumoniae PC13 at 0.008 ug/ml by qRT-PCR relative to baseline; in short: as §5
Streptococcus pneumoniae [13] = experiment: Increase in dimethylation at position A2058 of 23S rRNA of wild type Streptococcus pneumoniae PC13 at 0.008 ug/ml by phosphorimager scanning relative to baseline; in short: as §3
Streptococcus pneumoniae [14] = experiment: Increase in dimethylation at position A2058 of 23S rRNA of wild type Streptococcus pneumoniae PC13 at 0.25 ug/ml by phosphorimager scanning relative to baseline; in short: as §3
Streptococcus pneumoniae [15] = experiment: Increase in dimethylation at position A2058 of 23S rRNA of Streptococcus pneumoniae PC13 transformant harboring 136-bp deletion in erm(B) gene at 0.008 ug/ml by phosphorimager scanning relative to baseline; in short: as §2
Streptococcus pneumoniae [16] = experiment: Increase in dimethylation at position A2058 of 23S rRNA of Streptococcus pneumoniae isolate P1501016 at 0.008 ug/ml by phosphorimager scanning relative to baseline; in short: as §3

CC[C@H]1OC(=O)[C@H](C)[C@@H](O[C@H]2C[C@@](C)(OC)[C@@H](O)[C@H](C)O2)[C@H](C)[C@@H](O[C@@H]2O[C@H](C)C[C@H](N(C)C)[C@H]2O)[C@](C)(OC)C[C@@H](C)C(=O)[C@H](C)[C@@H](O)[C@]1(C)O [CLARITHROMYCIN]
MIC (Streptococcus pneumoniae [1]): > 256 µg/mL | MIC (Streptococcus pneumoniae [2]): > 256 µg/mL

CCC[C@@H]1C[C@@H](C(=O)N[C@@H]([C@H]2O[C@H](SC)[C@H](O)[C@@H](O)[C@H]2O)[C@H](C)Cl)N(C)C1 [CLINDAMYCIN]
MIC (Streptococcus pneumoniae [1]): > 256 µg/mL | MIC (Streptococcus pneumoniae [2]): > 256 µg/mL

CC[C@H]1OC(=O)[C@H](C)[C@@H](O[C@H]2C[C@@](C)(OC)[C@@H](O)[C@H](C)O2)[C@H](C)[C@@H](O[C@@H]2O[C@H](C)C[C@H](N(C)C)[C@H]2O)[C@](C)(O)C[C@@H](C)C(=O)[C@H](C)[C@@H](O)[C@]1(C)O [ERYTHROMYCIN]
MIC (Streptococcus pneumoniae [1]): > 256 µg/mL | MIC (Streptococcus pneumoniae [2]): > 256 µg/mL | fold change (FC) (Streptococcus pneumoniae [3]): 4.98 | fold change (FC) (Streptococcus pneumoniae [4]): 2.57 | Activity (Streptococcus pneumoniae [5]): 72% | Activity (Streptococcus pneumoniae [6]): 68% | Activity (Streptococcus pneumoniae [7]): 53 min | Activity (Streptococcus pneumoniae [8]): 52.5 min | Activity (Streptococcus pneumoniae [9]): 43.3 min

CC[C@H]1OC(=O)[C@H](C)C(=O)[C@H](C)[C@@H](O[C@@H]2O[C@H](C)C[C@H](N(C)C)[C@H]2O)[C@](C)(OC)C[C@@H](C)C(=O)[C@H](C)[C@H]2N(CCCCn3cnc(-c4cccnc4)c3)C(=O)O[C@]12C [TELITHROMYCIN]
MIC (Streptococcus pneumoniae [1]): 8 µg/mL (≈ 9.85 µM) | MIC (Streptococcus pneumoniae [2]): 0.06 µg/mL (≈ 0.0739 µM) | MIC (Streptococcus pneumoniae [10]): 16 µg/mL (≈ 19.7 µM) | fold change (FC) (Streptococcus pneumoniae [11]): 1.31 | fold change (FC) (Streptococcus pneumoniae [12]): 0.66 | Activity (Streptococcus pneumoniae [13]): 29% | Activity (Streptococcus pneumoniae [14]): 46% | Activity (Streptococcus pneumoniae [15]): 64% | Activity (Streptococcus pneumoniae [16]): 66%

CN(C)[C@@H]1C(O)=C(C(N)=O)C(=O)[C@@]2(O)C(O)=C3C(=O)c4c(O)cccc4[C@@](C)(O)[C@H]3C[C@@H]12 [TETRACYCLINE]
MIC (Streptococcus pneumoniae [1]): 4 µg/mL (≈ 9 µM) | MIC (Streptococcus pneumoniae [2]): 16 µg/mL (≈ 36 µM) | MIC (Streptococcus pneumoniae [10]): 16 µg/mL (≈ 36 µM)
